In ChEMBL document CHEMBL2086243, “Spirocyclic nortriterpenoids with NGF-potentiating activity from the fruits of Leonurus heterophyllus” (J Nat Prod, 2012):
Activity calls are given as the source filed them. No cut-off for these calls is given here.

How the values were obtained:
PC-12 [1] = assay: Potentiation of NGF-induced neurite outgrowth-promotion in rat PC12 cells assessed as increase in neurite length at 10 uM incubated for 4 days in presence of 0.5 ng/mL NGF (reference value: 21.1 micrometer); format: functional
PC-12 [2] = assay: Potentiation of NGF-induced neurite outgrowth-promotion in rat PC12 cells assessed as increase in neurite length at 1 to 30 uM incubated for 4 days in presence of 0.5 ng/mL NGF (reference value: 21.1 micrometer); format: functional, cell-based
PC-12 [3] = assay: Effect on cell morphology in rat PC12 cells at 1 to 10 uM incubated for 4 days in absence of NGF; format: functional, cell-based
Method in brief: (§1)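 PC12 cells seeded at 8 × 10^3 cells/cm2 in DMEM + 10% HS, 5% FBS, penicillin/streptomycin, 37 °C, 5% CO2, 24 h. Medium then switched to DMEM + 2% HS, 1% FBS and test samples added without NGF. After 4 days, cells fixed in 4% paraformaldehyde−PBS, stained with methylene blue, and morphology examined by phase-contrast microscopy. Triplicate wells.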

PC-12 [4] = assay: Potentiation of NGF-induced neurite outgrowth-promotion in rat PC12 cells at 10 uM incubated for 4 days in presence of 0.5 ng/mL NGF; format: functional, cell-based
PC-12 [5] = assay: Potentiation of NGF-induced neurite outgrowth-promotion in rat PC12 cells assessed as increase in neurite length at 1 uM incubated for 4 days in presence of 0.5 ng/mL NGF (reference value: 21.1 micrometer); format: functional
PC-12 [6] = assay: Potentiation of NGF-induced neurite outgrowth-promotion in rat PC12 cells at 1 uM incubated for 4 days in presence of 0.5 ng/mL NGF; format: functional, cell-based
PC-12 [7] = assay: Toxicity in NGF-stimulated rat PC12 cells at > 30 uM incubated for 4 days in presence of 0.5 ng/mL NGF; format: cell-based; conditions: pc-12, 96 h
Method in brief: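 PC12 cells grown 24 h in DMEM + 10% HS/5% FBS, then exposed for 4 days to test samples with 0.5 ng/mL NGF in DMEM + 2% HS/1% FBS. After fixing in 4% paraformaldehyde−PBS and methylene blue staining, cells were examined under phase-contrast microscopy.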

PC-12 [8] = assay: Potentiation of NGF-induced neurite outgrowth-promotion in rat PC12 cells assessed as increase in neurite length at 30 uM incubated for 4 days in presence of 0.5 ng/mL NGF (reference value: 21.1 micrometer); format: functional
PC-12 [9] = assay: Effect on cell morphology in rat PC12 cells at 1 to 30 uM incubated for 4 days in absence of NGF; format: functional, cell-based; method in brief: as §1
PC-12 [10] = assay: Potentiation of NGF-induced neurite outgrowth-promotion in rat PC12 cells at 1 to 30 uM incubated for 4 days in presence of 0.5 ng/mL NGF; format: functional, cell-based

Compound | Activity (PC-12 [1]) [um] | Activity (PC-12 [2]) | Activity (PC-12 [3]) | Activity (PC-12 [4]) | Activity (PC-12 [5]) [um] | Activity (PC-12 [6]) | Activity (PC-12 [7]) | Activity (PC-12 [8]) [um] | Activity (PC-12 [9]) | Activity (PC-12 [10])
CC1(C)CC[C@]2(CC[C@]3(C)C(=CC[C@@H]4[C@@]5(C)C[C@@H](O)[C@H](O)[C@@](C)(CO)[C@@H]5CC[C@]43C)[C@H]2O)C1 | 33.1 | Dose-dependent effect | inactive | Active | 22.9 | Active | Toxic |  |  | 
CC1(C)CC[C@]2(CC[C@]3(C)C(=CC[C@@H]4[C@@]5(C)C[C@@H](O)[C@H](OC(=O)/C=C/c6ccc(O)cc6)[C@@](C)(CO)[C@@H]5CC[C@]43C)[C@H]2O)C1 (relative stereo) | 33.5 | Dose-dependent effect |  |  | 27.6 |  |  | 41.9 | inactive | Dose-dependent effect
CC1(C)CC[C@]2(CC[C@]3(C)C(=CC[C@@H]4[C@@]5(C)C[C@@H](O)[C@H](OC(=O)/C=C\c6ccc(O)cc6)[C@@](C)(CO)[C@@H]5CC[C@]43C)[C@H]2O)C1 (relative stereo) | 33.5 | Dose-dependent effect |  |  | 27.6 |  |  | 41.9 | inactive | Dose-dependent effect
COc1cc(/C=C/C(=O)O[C@H]2[C@H](O)C[C@@]3(C)[C@@H](CC[C@]4(C)[C@@H]3CC=C3[C@@H](O)[C@@]5(CCC(C)(C)C5)CC[C@]34C)[C@]2(C)CO)ccc1O (relative stereo) | 42 | Dose-dependent effect |  |  | 32.1 |  |  | 55.1 | inactive | Dose-dependent effect
COc1cc(/C=C\C(=O)O[C@H]2[C@H](O)C[C@@]3(C)[C@@H](CC[C@]4(C)[C@@H]3CC=C3[C@@H](O)[C@@]5(CCC(C)(C)C5)CC[C@]34C)[C@]2(C)CO)ccc1O (relative stereo) | 42 | Dose-dependent effect |  |  | 32.1 |  |  | 55.1 | inactive | Dose-dependent effect
